ChEMBL document CHEMBL3414537, “Efficient synthesis and biological activity of Psammaplin A and its analogues as antitumor agents” (Eur J Med Chem, 2015)
pIC50: −log10 of the molar value. Activity calls are given as the source filed them. The rule behind the calls is not given here.

Key:
[1] = tested on: A549; assay: Cytotoxicity against human A549 cells by SRB assay; format: functional, cell-based
How it was run: (§1)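 Cells at 3.5 × 10^4 cells/mL in RPMI 1640 with 10% heat-inactivated FBS were exposed to a range of concentrations for 72 h. They were then TCA-fixed (10%) and stained with sulforhodamine B. Growth is expressed as % of solvent-treated control, and IC50 is obtained by non-linear regression. Means of ≥3 experiments.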

[2] = Cytotoxicity against human HCT116 cells by SRB assay; format: functional, cell-based; conditions: HCT-116; how it was run: as §1
[3] = target: T1, Histone deacetylase (Homo sapiens) (UniProt Q13547+O15379+Q9UBN7+Q92769+Q9UQL6+Q8WUI4+Q9BY41+Q96DB2+P56524+Q9UKV0+Q969S8); assay: Inhibition of HDAC in human A549 cells assessed as increase in acetylated histone 3 expression level at 1.6 uM after 24 hrs by western blotting analysis; format: cell-based
How it was run: (§2)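 After 24 h exposure (0.2–1.6 µM), A549 lysates were prepared in Tris-HCl pH 6.8/4% SDS buffer with protease and phosphatase inhibitors at 4 °C. Equal protein was separated by SDS-PAGE and transferred to PVDF. Membranes were blocked in 5% BSA/TBS-Tween for 2 h, incubated with primary antibody overnight at 4 °C, then HRP secondary for 1 h, with chemiluminescent detection.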

[4] = tested on: A549; assay: Antitumor activity against human A549 cells xenografted in athymic BALB/c nu/nu mouse assessed as reduction in tumor weight at 30 mg/kg, ip administered thrice a week measured after 35 days relative to vehicle-treated control; format: functional, organism-based; design: dose 30 mg/kg
How it was run: (§3)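 Male BALB/c nu/nu mice (6 weeks) were implanted s.c. in the right flank with 1 × 10^7 A549 cells. Dosing started at tumor volume 50–60 mm3, with 6 mice per group. Treatment was 15 or 30 mg/kg i.p. three times weekly in 0.05% Tween-80/0.9% NaCl, with vehicle and paclitaxel 5 mg/kg controls. Tumor volume was followed to day 35, and end-point tumors were weighed.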

[5] = target: T1, Histone deacetylase (Homo sapiens); assay: Inhibition of HDAC in human A549 cells at 1.6 uM after 24 hrs by fluorescence assay; format: cell-based
[6] = tested on: A549; assay: Antiproliferative activity against human A549 cells assessed as shrunken and sharp shape at 0.4 uM after 24 hrs by phase contrast microscopy; format: functional, cell-based
How it was run: (§4)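 A549 cells (RPMI 1640, 10% heat-inactivated FBS, 37 °C, 5% CO2) exposed to 0.2–1.6 µM for 24 h; TSA 0.4 µM run alongside. Cell shape examined by phase-contrast microscopy.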

[7] = tested on: A549; assay: Induction of phosphorylated ERK level in human A549 cells after 24 hrs by Western blotting analysis; format: cell-based; how it was run: as §2
[8] = target: T1, Histone deacetylase (Homo sapiens); assay: Inhibition of HDAC in human A549 cells after 24 hrs by fluorescence assay; format: cell-based
[9] = tested on: A549; assay: Antitumor activity against human A549 cells xenografted in athymic BALB/c nu/nu mouse assessed as tumor growth inhibition at 30 mg/kg, ip administered thrice a week measured after 35 days relative to vehicle-treated control; format: functional; conditions: 840 h, route intraperitoneal, read-out: TGI; how it was run: as §3
[10] = target: T1, Histone deacetylase (Homo sapiens); assay: Inhibition of HDAC in human A549 cells assessed as increase in acetylated histone 3 expression level after 24 hrs by western blotting analysis; format: cell-based; how it was run: as §2
[11] = tested on: A549; assay: Antitumor activity against human A549 cells xenografted in athymic BALB/c nu/nu mouse assessed as inhibition of Ki-67 expression in central and edge region of tumor at 15 to 30 mg/kg, ip administered thrice a week measured after 35 days by immunohistochemical analysis relative to vehicle-treated control; format: functional, organism-based
How it was run: (§5)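 In the A549 nude-mouse xenograft (15 or 30 mg/kg i.p. thrice weekly, vehicle control), end-point tumor sections were incubated overnight at 4 °C with Ki-67 antibody. Detection used an HRP polymer system with hematoxylin-eosin counterstain, and sections were imaged by light microscopy.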

[12] = tested on: A549; assay: Antitumor activity against human A549 cells xenografted in athymic BALB/c nu/nu mouse assessed as change in cell number in edge or peripheral region of tumor at 15 to 30 mg/kg, ip administered thrice a week measured after 35 days by immunohistochemical analysis relative to vehicle-treated control; format: functional, organism-based; how it was run: as §5
[13] = tested on: A549; assay: Antitumor activity against human A549 cells xenografted in athymic BALB/c nu/nu mouse assessed as tumor growth inhibition at 15 mg/kg, ip administered thrice a week measured after 35 days relative to vehicle-treated control; format: functional; conditions: 840 h, route intraperitoneal, read-out: TGI; how it was run: as §3
[14] = tested on: A549; assay: Antiproliferative activity against human A549 cells assessed as shrunken and sharp shape at 1.6 uM after 24 hrs by phase contrast microscopy; format: functional, cell-based; how it was run: as §4
[15] = tested on: A549; assay: Antitumor activity against human A549 cells xenografted in athymic BALB/c nu/nu mouse assessed as reduction in tumor weight at 15 to 30 mg/kg, ip administered thrice a week measured after 35 days relative to vehicle-treated control; format: functional, organism-based; how it was run: as §3
[16] = tested on: A549; assay: Antitumor activity against human A549 cells xenografted in athymic BALB/c nu/nu mouse assessed as change in cell number in central region of tumor at 15 to 30 mg/kg, ip administered thrice a week measured after 35 days by immunohistochemical analysis relative to vehicle-treated control; format: functional, organism-based; how it was run: as §5
[17] = tested on: A549; assay: Antiproliferative activity against human A549 cells assessed as morphological changes after 24 hrs by phase contrast microscopy; format: functional, cell-based; how it was run: as §4
[18] = tested on: A549; assay: Induction of phosphorylated AKT level in human A549 cells after 24 hrs by Western blotting analysis; format: cell-based; how it was run: as §2
[19] = tested on: Mus musculus; assay: Toxicity in athymic BALB/c nu/nu mouse xenografted with human A549 cells assessed as change in body weight at 15 to 30 mg/kg, ip administered thrice a week measured after 35 days relative to vehicle-treated control; format: organism-based; design: dose 15-30 mg/kg, route intraperitoneal; conditions: in vivo, 840 h

Structure (SMILES) | pIC50 [1] | pIC50 [2] | other results
CO/N=C(/Cc1ccc(OC)cc1)C(=O)NCCSSCCNC(=O)/C(Cc1ccc(OC)cc1)=N\OC | < 4.00 | < 4.00 | 
O=C(NCCSSCCNC(=O)/C(Cc1ccccc1)=N/O)/C(Cc1ccccc1)=N\O | 5.18 | 5.21 | 
COc1ccc(C/C(=N/O)C(=O)NCCSSCCNC(=O)/C(Cc2ccc(OC)cc2)=N/O)cc1 | 5.55 | 5.36 | 
CC(C)(C)c1ccc(C/C(=N/O)C(=O)NCCSSCCNC(=O)/C(Cc2ccc(C(C)(C)C)cc2)=N/O)cc1 | 5.75 | 5.78 | 
O=C(NCCCl)/C(Cc1ccc(OCc2ccccc2)cc1)=N\O | < 4.00 | < 4.00 | 
O=C(NCCSSCCNC(=O)/C(Cc1ccc(O)c(Br)c1)=N/O)/C(Cc1ccc(O)c(Br)c1)=N/O [PSAMMAPLIN A] | 5.93 | 5.79 | inhibition [3]: Active; Activity [4]: Active; inhibition [5]: Active
O=C(NCCSSCCNC(=O)/C(Cc1ccc(OC2CCCC2)cc1)=N/O)/C(Cc1ccc(OC2CCCC2)cc1)=N\O | 5.85 | 5.27 | 
O=C(NCCSCCNC(=O)/C(Cc1ccc(OCc2ccccc2)cc1)=N\O)/C(Cc1ccc(OCc2ccccc2)cc1)=N\O | 5.60 | < 4.00 | 
O=C(NCCSSCCNC(=O)/C(Cc1cccc2ccccc12)=N/O)/C(Cc1cccc2ccccc12)=N\O | < 4.00 | < 4.00 | 
O=C(NCCSSCCNC(=O)/C(Cc1cc(Cl)cc(Cl)c1)=N/O)/C(Cc1cc(Cl)cc(Cl)c1)=N\O | 5.64 | 5.68 | 
CO/N=C(/Cc1ccc(OC)c(Br)c1)C(=O)NCCSSCCNC(=O)/C(Cc1ccc(OC)c(Br)c1)=N\OC | 5.04 | 4.97 | 
O=C(NCCSSCCNC(=O)/C(Cc1c2ccccc2cc2ccccc12)=N\O)/C(Cc1c2ccccc2cc2ccccc12)=N\O | 4.73 | 4.55 | 
O=C(NCCSSCCNC(=O)/C(Cc1ccc(Br)cc1)=N/O)/C(Cc1ccc(Br)cc1)=N\O | 5.23 | 5.14 | 
O=C(NCCSSCCNC(=O)/C(Cc1ccc(OCc2ccccc2)cc1)=N/O)/C(Cc1ccc(OCc2ccccc2)cc1)=N\O | 5.95 | 5.80 | 
O=C(NCCSSCCNC(=O)/C(Cc1ccc(Cl)cc1)=N/O)/C(Cc1ccc(Cl)cc1)=N\O | 5.59 | 5.69 | 
O=C(NCCSSCCNC(=O)/C(Cc1ccc(Oc2ccccc2)cc1)=N/O)/C(Cc1ccc(Oc2ccccc2)cc1)=N\O | < 4.00 | 4.69 | 
CCOc1ccc(C/C(=N/O)C(=O)NCCSSCCNC(=O)/C(Cc2ccc(OCC)cc2)=N/O)cc1 | 5.86 | 5.79 | 
O=C(NCCSSCCNC(=O)/C(Cc1ccc(F)cc1)=N/O)/C(Cc1ccc(F)cc1)=N\O | 5.46 | 5.42 | 
O=C(NCCSSCCNC(=O)/C(Cc1ccc([N+](=O)[O-])cc1)=N/O)/C(Cc1ccc([N+](=O)[O-])cc1)=N\O | 5.58 | 5.74 | 
CC(/C=C/C(=O)NO)=C\[C@@H](C)C(=O)c1ccc(N(C)C)cc1 |  |  | Activity [6]: Active
CCCCOc1ccc(C/C(=N/O)C(=O)NCCSSCCNC(=O)/C(Cc2ccc(OCCCC)cc2)=N/O)cc1 | 4.39 | 4.62 | 
O=C(NCCSSCCNC(=O)/C(Cc1ccc(Cl)c(Cl)c1)=N/O)/C(Cc1ccc(Cl)c(Cl)c1)=N\O | 5.80 | 5.84 | 
O=C(NCCSSCCNC(=O)/C(Cc1ccc2ccccc2c1)=N/O)/C(Cc1ccc2ccccc2c1)=N\O | 5.92 | 5.89 | Activity [7]: Dose-dependent effect; inhibition [8]: Dose-dependent effect; inhibition in vivo at 30 mg/kg [9]: 47.6%; inhibition [10]: Dose-dependent effect; inhibition [11]: Active; Activity [12]: Active; inhibition in vivo at 15 mg/kg [13]: 30.4%; Activity [1]: Dose-dependent effect; Activity [14]: Active; Activity [15]: Active; Activity [16]: inactive; Activity [17]: Dose-dependent effect; Activity [18]: Dose-dependent effect; Activity [19]: Non-toxic
CCCOc1ccc(C/C(=N/O)C(=O)NCCSSCCNC(=O)/C(Cc2ccc(OCCC)cc2)=N/O)cc1 | 4.87 | 4.81 | 
O=C(NCCCCl)/C(Cc1ccc(OCc2ccccc2)cc1)=N\O | < 4.00 | < 4.00 | 
O=C(NCCCCCCNC(=O)/C(Cc1ccc(OCc2ccccc2)cc1)=N\O)/C(Cc1ccc(OCc2ccccc2)cc1)=N\O | 4.70 | < 4.00 | 
Cc1ccc(C/C(=N/O)C(=O)NCCSSCCNC(=O)/C(Cc2ccc(C)cc2)=N/O)cc1 | 5.22 | 5.25 | 
O=C(NCCS)/C(Cc1ccc(OCc2ccccc2)cc1)=N\O | 4.40 | 4.07 | 
O=C(NCCSSCCNC(=O)/C(Cc1cc(Cl)cc(Cl)c1Cl)=N/O)/C(Cc1cc(Cl)cc(Cl)c1Cl)=N\O | 5.29 | 5.37 | 
